# Source: ChEMBL document CHEMBL5303300, “EUbOPEN Chemogenomics Library - Multiplex” (2023)
# Values joined by “and” are separate entries in the source; they are usually repeats but may differ in a detail not shown here. Identical values can stand only once.
# System: U2OS
# Experiment: Multiplex assay against U2OS
# Type: toxicity, cell-based
# Details: human, number of replicates 2
# Outline: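 Imaging took place on a CQ1 microscope at 37°C and 5% CO2 once compound had been added to live cells stained at seeding with Hoechst33342, BioTracker Green Microtubule Cytoskeleton Dye, MitoTracker Red and Annexin V Alexa Fluor 680. CellPathfinder machine-learning gating classed cells as Hoechst high-intensity objects or normal cells, classed normal cells as having healthy, pyknosed or fragmented nuclei, and classed pyknosed cells as mitotic or apoptotic. Tubulin, mitochondrial-mass and membrane-permeability phenotypes are per cents of the healthy-nucleus cells.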
# [1] = 12 h, 1 µM, compound concentration 1 uM
# [2] = 12 h, 10 µM, compound concentration 10 uM
# [3] = 24 h, 1 µM, compound concentration 1 uM
# [4] = 24 h, 10 µM, compound concentration 10 uM
# [5] = 48 h, 1 µM, compound concentration 1 uM
# [6] = 48 h, 10 µM, compound concentration 10 uM
smiles,measurement,setting,value
COc1cc(C(=O)NC2CCN(C)CC2)ccc1Nc1ncc(C(F)(F)F)c(NCc2ccc(C)cc2N(C)S(C)(=O)=O)n1.O=CO.O=CO,Population Apoptotic (%),[1],50% and 69%
same,Population Fragmented Nuclei (%),[1],6% and 5%
same,Population Healthy Nuclei (%),[1],81% and 80%
same,Population Hoechst High Intensity Objects (%),[1],0%
same,Population Membrane Permeable-Phenotype (%),[1],7% and 20%
same,Population Mitotic Cells (%),[1],50% and 30%
same,Population Normal (%),[1],100%
same,Population Pyknosed Nuclei (%),[1],12% and 14%
same,Population Tubulin-Different-Phenotype (%),[1],38% and 40%
same,Population Apoptotic (%),[2],66% and 81%
same,Population Healthy Nuclei (%),[2],25%
same,Population Hoechst High Intensity Objects (%),[2],1% and 3%
same,Population Membrane Permeable-Phenotype (%),[2],38% and 48%
same,Population Mitochondria Different-Phenotype (%),[2],84% and 69%
same,Population Mitotic Cells (%),[2],33% and 18%
same,Population Normal (%),[2],98% and 96%
same,Population Pyknosed Nuclei (%),[2],47% and 66%
same,Population Tubulin-Different-Phenotype (%),[2],100% and 96%
same,Population Apoptotic (%),[3],42% and 74%
same,Population Fragmented Nuclei (%),[3],4% and 5%
same,Population Healthy Nuclei (%),[3],74% and 79%
same,Population Hoechst High Intensity Objects (%),[3],0%
same,Population Membrane Permeable-Phenotype (%),[3],4% and 8%
same,Population Mitochondria Different-Phenotype (%),[3],30% and 36%
same,Population Mitotic Cells (%),[3],57% and 25%
same,Population Normal (%),[3],100%
same,Population Pyknosed Nuclei (%),[3],21% and 15%
same,Population Tubulin-Different-Phenotype (%),[3],26% and 35%
same,Population Apoptotic (%),[4],96% and 93%
same,Population Healthy Nuclei (%),[4],6% and 7%
same,Population Hoechst High Intensity Objects (%),[4],3% and 5%
same,Population Membrane Permeable-Phenotype (%),[4],75% and 80%
same,Population Mitochondria Different-Phenotype (%),[4],100% and 86%
same,Population Mitotic Cells (%),[4],4% and 6%
same,Population Normal (%),[4],96% and 94%
same,Population Pyknosed Nuclei (%),[4],43% and 78%
same,Population Tubulin-Different-Phenotype (%),[4],100% and 93%
same,Population Apoptotic (%),[5],64% and 83%
same,Population Fragmented Nuclei (%),[5],12% and 4%
same,Population Healthy Nuclei (%),[5],50% and 68%
same,Population Hoechst High Intensity Objects (%),[5],1% and 0%
same,Population Membrane Permeable-Phenotype (%),[5],6% and 7%
same,Population Mitochondria Different-Phenotype (%),[5],20% and 28%
same,Population Mitotic Cells (%),[5],35% and 16%
same,Population Normal (%),[5],98% and 99%
same,Population Pyknosed Nuclei (%),[5],37% and 26%
same,Population Tubulin-Different-Phenotype (%),[5],24% and 46%
same,Population Apoptotic (%),[6],92%
same,Population Healthy Nuclei (%),[6],5% and 9%
same,Population Hoechst High Intensity Objects (%),[6],0% and 3%
same,Population Membrane Permeable-Phenotype (%),[6],100% and 73%
same,Population Mitochondria Different-Phenotype (%),[6],66% and 73%
same,Population Mitotic Cells (%),[6],7%
same,Population Normal (%),[6],100% and 96%
same,Population Pyknosed Nuclei (%),[6],49% and 76%
same,Population Tubulin-Different-Phenotype (%),[6],100%
Cc1ccc(C(=O)Nc2cc(N3CCN(C)CC3)cc(C(F)(F)F)c2)cc1-n1cc(-c2cnn(C)c2C)nn1.Cl,Population Apoptotic (%),[1],25% and 60%
same,Population Healthy Nuclei (%),[1],70% and 79%
same,Population Hoechst High Intensity Objects (%),[1],0%
same,Population Membrane Permeable-Phenotype (%),[1],12% and 17%
same,Population Mitotic Cells (%),[1],75% and 39%
same,Population Normal (%),[1],100%
same,Population Pyknosed Nuclei (%),[1],8% and 17%
same,Population Tubulin-Different-Phenotype (%),[1],69% and 29%
same,Population Apoptotic (%),[2],60% and 83%
same,Population Healthy Nuclei (%),[2],69% and 51%
same,Population Hoechst High Intensity Objects (%),[2],0%
same,Population Membrane Permeable-Phenotype (%),[2],28% and 37%
same,Population Mitochondria Different-Phenotype (%),[2],42% and 62%
same,Population Mitotic Cells (%),[2],39% and 16%
same,Population Normal (%),[2],100%
same,Population Pyknosed Nuclei (%),[2],24% and 19%
same,Population Tubulin-Different-Phenotype (%),[2],86% and 87%
same,Population Apoptotic (%),[3],31% and 70%
same,Population Healthy Nuclei (%),[3],55% and 73%
same,Population Hoechst High Intensity Objects (%),[3],0%
same,Population Membrane Permeable-Phenotype (%),[3],0% and 9%
same,Population Mitotic Cells (%),[3],68% and 29%
same,Population Normal (%),[3],100%
same,Population Pyknosed Nuclei (%),[3],27% and 24%
same,Population Tubulin-Different-Phenotype (%),[3],68% and 44%
same,Total Cell Count,[3],69 and 193
same,Population Apoptotic (%),[4],85%
same,Population Fragmented Nuclei (%),[4],28% and 10%
same,Population Healthy Nuclei (%),[4],46% and 50%
same,Population Hoechst High Intensity Objects (%),[4],3% and 0%
same,Population Membrane Permeable-Phenotype (%),[4],23% and 42%
same,Population Mitochondria Different-Phenotype (%),[4],38% and 55%
same,Population Mitotic Cells (%),[4],14%
same,Population Normal (%),[4],96% and 99%
same,Population Pyknosed Nuclei (%),[4],25% and 38%
same,Population Tubulin-Different-Phenotype (%),[4],69% and 89%
same,Population Apoptotic (%),[5],69% and 75%
same,Population Fragmented Nuclei (%),[5],9% and 3%
same,Population Healthy Nuclei (%),[5],65% and 72%
same,Population Hoechst High Intensity Objects (%),[5],0%
same,Population Membrane Permeable-Phenotype (%),[5],4% and 8%
same,Population Mitotic Cells (%),[5],30% and 24%
same,Population Normal (%),[5],100% and 99%
same,Population Pyknosed Nuclei (%),[5],24%
same,Population Tubulin-Different-Phenotype (%),[5],72% and 41%
same,Population Apoptotic (%),[6],92% and 100%
same,Population Healthy Nuclei (%),[6],21% and 26%
same,Population Hoechst High Intensity Objects (%),[6],0%
same,Population Membrane Permeable-Phenotype (%),[6],52% and 22%
same,Population Mitochondria Different-Phenotype (%),[6],63% and 55%
same,Population Mitotic Cells (%),[6],7% and 0%
same,Population Normal (%),[6],99% and 100%
same,Population Pyknosed Nuclei (%),[6],67% and 38%
same,Population Tubulin-Different-Phenotype (%),[6],86% and 66%
